According to ChEMBL document CHEMBL1155210, “The discovery of tertiary-amine LXR agonists with potent cholesterol efflux activity in macrophages” (Bioorg Med Chem Lett, 2009):

Key:
RAW264.7 [1] = test: Induction of [3H]cholesterol efflux in mouse RAW264.7 cells loaded with acetylated-LDL after 24 hrs; format: functional, cell-based
Method in brief: (§1)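 Mouse RAW 264.7 macrophages were grown overnight, then loaded for 24 h with acetylated LDL (final 50 µg/mL) plus 3H-cholesterol (5 µCi/mL). Cells were washed and held 24 h in serum-free, phenol red-free medium with 1% fatty acid-free BSA and compound in DMSO. Efflux then ran 24 h into medium with 0.1% BSA, 5 µg/mL apoA-I and fresh compound. Filtered medium and NaOH cell lysate were counted by scintillation.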

[2] = target: Oxysterols receptor LXR-beta (Homo sapiens) (UniProt P55055); test: Agonist activity at human LXRbeta assessed as association of SRC1 to LXRbeta ligand binding domain by FRET based cell-free ligand sensing assay relative to 2-(3-(3-((2-chloro-3-(trifluoromethyl)benzyl)(2,2-diphenylethyl)amino)propoxy)phenyl)acetic acid; parameters: concentration or dose not given beside the values
RAW264.7 [3] = test: Induction of [3H]cholesterol efflux in mouse RAW264.7 cells loaded with acetylated-LDL after 24 hrs relative to 2-(3-(3-((2-chloro-3-(trifluoromethyl)benzyl)(2,2-diphenylethyl)amino)propoxy)phenyl)acetic acid; format: functional; method in brief: as §1
Macrophage [4] = test: Increase in ABCG1 gene expression in human primary macrophages at 100 nM relative to control; format: functional
Macrophage [5] = test: Increase in ABCA1 gene expression in human primary macrophages at 100 nM relative to control; format: functional
[6] = target: T1, Oxysterols receptor LXR-alpha (Homo sapiens, UniProt Q13133); test: Agonist activity at human LXRalpha assessed as association of SRC1 to LXRalpha ligand binding domain by FRET based cell-free ligand sensing assay
T1 sequence (Q13133 whole entry): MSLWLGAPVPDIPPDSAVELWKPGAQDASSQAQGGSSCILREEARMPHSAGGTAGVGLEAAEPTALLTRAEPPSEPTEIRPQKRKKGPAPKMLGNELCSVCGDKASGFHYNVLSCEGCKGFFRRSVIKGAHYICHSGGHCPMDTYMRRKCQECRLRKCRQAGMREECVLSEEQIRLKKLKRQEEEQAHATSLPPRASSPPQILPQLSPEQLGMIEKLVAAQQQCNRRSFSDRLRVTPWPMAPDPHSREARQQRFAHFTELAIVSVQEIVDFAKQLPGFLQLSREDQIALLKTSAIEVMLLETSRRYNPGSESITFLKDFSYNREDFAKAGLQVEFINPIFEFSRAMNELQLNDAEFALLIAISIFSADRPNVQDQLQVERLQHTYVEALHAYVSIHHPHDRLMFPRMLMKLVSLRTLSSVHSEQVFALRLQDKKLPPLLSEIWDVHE
Method in brief: (§2)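 Cell-free FRET ligand-sensing assay measuring ligand-dependent recruitment of a 24-amino-acid steroid receptor coactivator 1 (SRC1) fragment to the LXR ligand-binding domain. Percent efficacy is expressed against the maximal agonist response of the reference agonist. Values are means of at least two experiments, standard deviation ≤10%.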

[7] = target: T2, Oxysterols receptor LXR-beta (Homo sapiens, UniProt P55055); test: Agonist activity at human LXRbeta assessed as association of SRC1 to LXRbeta ligand binding domain by FRET based cell-free ligand sensing assay; method in brief: as §2
T2 sequence (P55055 whole entry): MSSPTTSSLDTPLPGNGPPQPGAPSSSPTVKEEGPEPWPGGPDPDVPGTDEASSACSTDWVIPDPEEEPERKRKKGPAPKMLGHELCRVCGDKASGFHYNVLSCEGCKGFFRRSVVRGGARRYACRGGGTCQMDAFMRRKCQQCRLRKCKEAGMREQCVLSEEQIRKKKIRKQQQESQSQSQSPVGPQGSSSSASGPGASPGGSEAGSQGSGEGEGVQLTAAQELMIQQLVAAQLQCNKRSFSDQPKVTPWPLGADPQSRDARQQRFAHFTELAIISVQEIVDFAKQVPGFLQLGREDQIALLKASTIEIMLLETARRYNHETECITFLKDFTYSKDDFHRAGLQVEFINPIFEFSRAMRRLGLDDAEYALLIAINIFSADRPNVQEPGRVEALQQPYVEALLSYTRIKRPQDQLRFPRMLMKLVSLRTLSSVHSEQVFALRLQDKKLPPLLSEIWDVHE

Macrophage [8] = test: Increase in SREBP1 gene expression in human primary macrophages at 100 nM relative to control; format: functional
Macrophage [9] = test: Increase in ABCA1 gene expression in human primary macrophages; format: functional, cell-based
Macrophage [10] = test: Increase in ABCG1 gene expression in human primary macrophages; format: functional, cell-based
Macrophage [11] = test: Increase in ABCG1 gene expression in human primary macrophages at 30 nM relative to control; format: functional
[12] = target: T3, Oxysterols receptor LXR-alpha (Homo sapiens) (UniProt Q13133); test: Agonist activity at human LXRalpha assessed as association of SRC1 to LXRalpha ligand binding domain by FRET based cell-free ligand sensing assay relative 2-(3-(3-((2-chloro-3-(trifluoromethyl)benzyl)(2,2-diphenylethyl)amino)propoxy)phenyl)acetic acid; method in brief: as §2
T3 sequence (whole entry): T1 sequence (Q13133 whole entry)

Macrophage [13] = test: Increase in ABCA1 gene expression in human primary macrophages at 30 nM relative to control; format: functional
[14] = target: T4, Nuclear receptor subfamily 1 group I member 2 (Homo sapiens, UniProt O75469); test: Binding affinity to PXR by scintillation proximity binding assay
T4 sequence (O75469 whole entry): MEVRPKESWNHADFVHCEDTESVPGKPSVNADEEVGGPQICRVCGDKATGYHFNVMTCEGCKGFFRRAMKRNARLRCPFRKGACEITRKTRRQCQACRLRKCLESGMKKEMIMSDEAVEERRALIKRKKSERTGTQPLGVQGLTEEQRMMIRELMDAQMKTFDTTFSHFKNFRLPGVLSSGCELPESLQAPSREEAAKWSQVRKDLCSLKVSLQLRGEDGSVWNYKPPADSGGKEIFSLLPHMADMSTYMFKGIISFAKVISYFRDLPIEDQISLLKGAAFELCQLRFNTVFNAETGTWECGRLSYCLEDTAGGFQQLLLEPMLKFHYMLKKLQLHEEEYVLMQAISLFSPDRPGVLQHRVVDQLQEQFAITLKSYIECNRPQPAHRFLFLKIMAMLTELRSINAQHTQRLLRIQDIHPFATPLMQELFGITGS

[15] = Half life in Sprague-Dawley rat at 4.5 mg/kg, po; format: ADME, organism-based; parameters: dose 4.5 mg/kg, route oral; settings: in vivo
Method in brief: (§3)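 Pharmacokinetics were measured after an intravenous dose of 2.6 mg/kg and an oral dose of 4.5 mg/kg. Oral half-life and oral bioavailability (F%) are reported as mean ± deviation.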

[16] = Plasma clearance in Sprague-Dawley rat at 2.6 mg/kg, iv; format: ADME, organism-based; parameters: dose 2.6 mg/kg, route intravenous
[17] = Oral bioavailability in Sprague-Dawley rat at 4.5 mg/kg; format: ADME, organism-based; settings: in vivo; method in brief: as §3
[18] = Volume of distribution at steady state in Sprague-Dawley rat at 2.6 mg/kg, iv; format: ADME, organism-based; parameters: dose 2.6 mg/kg, route intravenous; settings: in vivo, read-out: Vdss
[19] = Half life in Sprague-Dawley rat at 2.6 mg/kg, iv; format: ADME, organism-based; parameters: dose 2.6 mg/kg, route intravenous; settings: in vivo
[20] = Cmax in Sprague-Dawley rat at 2.6 mg/kg, iv; format: ADME, organism-based; parameters: dose 2.6 mg/kg, route intravenous; settings: in vivo

SMILES | EC50 (RAW264.7 [1]) [nM] | Activity [2] [%] | EC50 [6] [nM] | EC50 [7] [nM] | Activity [12] [%] | Ki [14] [nM] | half-life [15] [h] | clearance [16] [mL/min/kg] | bioavailability [17] [%] | Vd [18] [L/kg] | half-life [19] [h] | Cmax [20] [ng/mL] | fold change (FC) (RAW264.7 [3]) | fold change (FC) (Macrophage [4]) | fold change (FC) (Macrophage [5]) | fold change (FC) (Macrophage [8]) | Activity (Macrophage [9]) | Activity (Macrophage [10]) | fold change (FC) (Macrophage [11]) | fold change (FC) (Macrophage [13])
CC(C)(C(=O)O)c1cccc(OCCCN(Cc2cccc(C(F)(F)F)c2Cl)CC(c2ccccc2)c2ccccc2)c1 | 7 | 95 | 43 | 15 | 100 |  |  |  |  |  |  |  | 2 | 11.2 | 4 | 5.8 | Dose-dependent effect | Dose-dependent effect | 7.5 | 3
C[C@@H](CCOc1cccc(CC(=O)O)c1)N(Cc1cccc(C(F)(F)F)c1Cl)CC(c1ccccc1)c1ccccc1 | 54 | 80 | 211 | 87 | 91 |  |  |  |  |  |  |  |  |  |  |  |  |  |  | 
C[C@@H](COc1cccc(CC(=O)O)c1)CN(Cc1cccc(C(F)(F)F)c1Cl)CC(c1ccccc1)c1ccccc1 | 76 | 70 | 280 | 86 | 67 |  |  |  |  |  |  |  |  |  |  |  |  |  |  | 
C[C@H](CCOc1cccc(C(C)(C)C(=O)O)c1)N(Cc1cccc(C(F)(F)F)c1Cl)CC(c1ccccc1)c1ccccc1 | < 3 | 100 | 9 | 11 | 100 |  |  |  |  |  |  |  | 2 |  |  |  |  |  |  | 
CCC(CC)(C(=O)O)c1cccc(OCCCN(Cc2cccc(C(F)(F)F)c2Cl)CC(c2ccccc2)c2ccccc2)c1 |  | 68 | 380 | 174 | 69 |  |  |  |  |  |  |  |  |  |  |  |  |  |  | 
CC(C(=O)O)c1cccc(OCCCN(Cc2cccc(C(F)(F)F)c2Cl)CC(c2ccccc2)c2ccccc2)c1 (stereo not given) | 15 | 90 | 46 | 15 | 100 |  |  |  |  |  |  |  | 2 |  |  |  |  |  |  | 
O=C(O)C1CCCc2c(OCCCN(Cc3cccc(C(F)(F)F)c3Cl)CC(c3ccccc3)c3ccccc3)cccc21 (racemic) | 18 | 100 | 56 | 26 | 100 |  |  |  |  |  |  |  | 2 | 3.6 | 2.6 | 2.6 | Dose-dependent effect | Dose-dependent effect | 2 | 1.4
O=C(O)Cc1cccc(OCCCN(Cc2cccc(C(F)(F)F)c2Cl)CC(c2ccccc2)c2ccccc2)c1 | 29 |  | 200 |  |  | 2000 |  |  |  |  |  |  |  | 5.4 | 3.1 | 4.1 | Dose-dependent effect | Dose-dependent effect | 3.2 | 2
C[C@H](CCOc1cccc(CC(=O)O)c1)N(Cc1cccc(C(F)(F)F)c1Cl)CC(c1ccccc1)c1ccccc1 [ABEQUOLIXRON] | 17 | 89 | 74 | 25 | 100 | > 10000 | 2.4 | 23.7 | 71 | 1.9 | 1.82 | 2130 | 2 | 8 | 6.3 | 5.5 | Dose-dependent effect | Dose-dependent effect | 4.2 | 3.6

Further lines, with some results ahead:

EC50 (RAW264.7 [1]) [nM] | Activity [2] [%] | EC50 [6] [nM] | EC50 [7] [nM] | Activity [12] [%] | Ki [14] [nM] | half-life [15] [h] | clearance [16] [mL/min/kg] | bioavailability [17] [%] | Vd [18] [L/kg] | half-life [19] [h] | Cmax [20] [ng/mL] | SMILES | fold change (FC) (RAW264.7 [3]) | fold change (FC) (Macrophage [4]) | fold change (FC) (Macrophage [5]) | fold change (FC) (Macrophage [8]) | Activity (Macrophage [9]) | Activity (Macrophage [10]) | fold change (FC) (Macrophage [11]) | fold change (FC) (Macrophage [13])
 | 26 | 305 | 145 | 20 |  |  |  |  |  |  |  | O=C(O)Cc1ccc2oc(CCN(Cc3cccc(C(F)(F)F)c3Cl)CC(c3ccccc3)c3ccccc3)cc2c1 |  |  |  |  |  |  |  | 
 | 59 | 365 | 145 | 39 |  |  |  |  |  |  |  | C[C@@H](CCN(Cc1cccc(C(F)(F)F)c1Cl)CC(c1ccccc1)c1ccccc1)Oc1cccc(CC(=O)O)c1 |  |  |  |  |  |  |  | 
 | 75 | 331 | 63 | 53 |  |  |  |  |  |  |  | O=C(O)Cc1ccc2cc(CCN(Cc3cccc(C(F)(F)F)c3Cl)CC(c3ccccc3)c3ccccc3)oc2c1 |  |  |  |  |  |  |  | 
34 | 76 | 200 | 41 | 78 | > 10000 |  |  |  |  |  |  | C[C@H](CCN(Cc1cccc(C(F)(F)F)c1Cl)CC(c1ccccc1)c1ccccc1)Oc1cccc(CC(=O)O)c1 |  |  |  |  |  |  |  | 
